The values below come from ChEMBL document CHEMBL3779846, “Evaluation of toxicity on epithelial and tumor cells of biaryl dipeptide tyrosines” (Eur J Med Chem, 2016).

Data set [1] deals with HUVEC. Put plainly: Induction of mitochondrial membrane potential depolarization in HUVEC at 200 uM after 24 hrs by JC-1 staining based flow cytometry. It counts as cell-based. As to conditions: human. The method, boiled down: (§1)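 Cells were kept in […] with 10% FBS at 37 C and 5% CO2. They were plated at 1 × 10⁴ cells/well and treated after adhesion. They were then PBS-washed and stained with JC-1 ([…]) for 30 min at 37 C, then trypsinized and centrifuged. Flow cytometry acquired 10,000 events (excitation 488 nm, emission 529/590 nm). Read-out was the ratio of mean green to red fluorescence, from two independent assays.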
A general note: Flow cytometry measures light scatter and fluorescence of single cells or particles in a stream.

The subject of data set [2] is SK-MEL-28. Put plainly: Induction of mitochondrial membrane potential depolarization in human SK-MEL-28 cells at 200 uM after 24 hrs by JC-1 staining based flow cytometry. It counts as functional, cell-based. The method, boiled down:
as §1

Data set [3] deals with HUVEC. Put plainly: Induction of apoptosis in HUVEC at 0.1 to 1 uM after 48 hrs by Annexin V-FITC/propidium iodide staining-based flow cytometry. It counts as cell-based. As to conditions: human. The gist of the method:
(§2)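 After adhesion, 1 × 10⁴ cells/well were exposed for 48 h with medium control and 0.1% DMSO vehicle. Cells washed with PBS, trypsinized and centrifuged (600 × g, 10 min). Stained with FITC-Annexin V (1:100 in binding buffer, 30 min) and propidium iodide, then read by flow cytometry for apoptotic, late apoptotic and necrotic fractions; three independent assays.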

Data set [4] concerns HUVEC. Put plainly: Cytotoxicity against HUVEC assessed as reduction in cell proliferation at 0.1 to 1 uM after 14 to 48 hrs by trypan blue staining based haemocytometer method. As to conditions: human. The method, boiled down:
(§3)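 1 × 10⁴ cells/well in […] plus 10% FBS, treated after adhesion for 14, 24 or 48 h alongside medium control, 0.1% DMSO vehicle and 10% DMSO positive control. Cell number counted by trypan blue exclusion under optical microscopy; three independent assays.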

Data set [5] relates to HUVEC. Put plainly: Induction of mitochondrial membrane potential depolarization in HUVEC at 0.1 to 1 uM after 48 hrs by JC-1 staining based flow cytometry. It counts as cell-based. Particulars: human. The gist of the method:
(§4)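 1 × 10⁴ cells/well exposed 48 h after adhesion; medium control and 0.1% DMSO vehicle. Washed, stained with JC-1 for 30 min at 37 C, 5% CO2, then trypsinized and run on flow cytometry, 10,000 events; excitation 488 nm, emission 529 and 590 nm. Valinomycin positive control. Output: green-to-red mean fluorescence ratio; two independent assays.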

Data set [6] relates to SK-MEL-28. Put plainly: Cytotoxicity against human SK-MEL-28 cells assessed as reduction in cell proliferation at 0.1 to 1 uM after 14 to 48 hrs by trypan blue staining based haemocytometer method. It counts as functional. The method, boiled down: as §3
Data set [7] has as its system SK-MEL-28. Put plainly: Induction of apoptosis in human SK-MEL-28 cells assessed as increase in necrotic cells at 0.1 to 1 uM after 48 hrs by Annexin V-FITC/propidium iodide staining-based flow cytometry. It counts as functional, cell-based. The gist of the method:
as §2

The test system of data set [8] is SK-MEL-28. Put plainly: Cytotoxicity against human SK-MEL-28 cells assessed as impairment in cell metabolism at 0.1 to 1 uM after 24 to 48 hrs by MTT assay. It counts as functional, cell-based. The gist of the method:
(§5)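 Cells maintained in […] with 10% FBS at 37 C, 5% CO2. 1 × 10³ cells/well plated, allowed 24 h adhesion, then treated in medium for 14, 24 or 48 h; vehicle 0.1% DMSO, 10% DMSO positive control. MTT converted to formazan, dissolved in DMSO, read at 570 nm. Expressed as % of untreated (RPMI-only) control; mean of three independent assays.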
In general terms: Tetrazolium dyes change colour on reduction, which living cells bring about.

In data set [9] the test system is SK-MEL-28. Put plainly: Induction of mitochondrial membrane potential depolarization in human SK-MEL-28 cells at 0.1 to 1 uM after 48 hrs by JC-1 staining based flow cytometry. It counts as functional, cell-based. The method, boiled down: as §4
Data set [10] relates to SK-MEL-28. Put plainly: Induction of apoptosis in human SK-MEL-28 cells at 0.1 to 1 uM after 48 hrs by Annexin V-FITC/propidium iodide staining-based flow cytometry. It counts as functional, cell-based. The gist of the method:
as §2

The test system of data set [11] is HUVEC. Put plainly: Induction of apoptosis in HUVEC assessed as increase in necrotic cells at 0.1 to 1 uM after 48 hrs by Annexin V-FITC/propidium iodide staining-based flow cytometry. It counts as cell-based. As to conditions: human. The gist of the method:
as §2

The subject of data set [12] is SK-MEL-28. Put plainly: Induction of apoptosis in human SK-MEL-28 cells assessed as increase in late apoptotic cells at 0.1 to 1 uM after 48 hrs by Annexin V-FITC/propidium iodide staining-based flow cytometry. It counts as functional, cell-based. The method, boiled down:
as §2

Data set [13] concerns HUVEC. Put plainly: Cytotoxicity against HUVEC assessed as impairment in cell metabolism at 0.1 to 1 uM after 24 to 48 hrs by MTT assay. It counts as ADME, cell-based. As to conditions: human. The gist of the method: as §5
The test system of data set [14] is HUVEC. Put plainly: Induction of apoptosis in HUVEC assessed as increase in late apoptotic cells at 0.1 to 1 uM after 48 hrs by Annexin V-FITC/propidium iodide staining-based flow cytometry. It counts as cell-based. As to conditions: human. The method, boiled down:
as §2

Activity calls are given as the source filed them. The calls are words filed in the database; no cut-off is given here.

With `CC(C)[C@@H]1NC(=O)[C@H](C)OC(=O)[C@@H](C(C)C)NC(=O)[C@@H](C(C)C)OC(=O)[C@H](C(C)C)NC(=O)[C@H](C)OC(=O)[C@@H](C(C)C)NC(=O)[C@@H](C(C)C)OC(=O)[C@H](C(C)C)NC(=O)[C@H](C)OC(=O)[C@@H](C(C)C)NC(=O)[C@@H](C(C)C)OC1=O` [VALINOMYCIN], the Activity entry with HUVEC [1] is on record as “Toxic”. Besides, the result with SK-MEL-28 [2] was Active.

`COC(=O)[C@H](Cc1ccc(O)c(-c2ccc(OC)cc2)c1)NC(=O)[C@H](Cc1ccc(O)c(-c2ccc(OC)cc2)c1)NC(=O)OC(C)(C)C`: the Activity entry in the data set on HUVEC [3], with HUVEC [4], in the data set on HUVEC [5], with HUVEC [11], in the data set with HUVEC [13] and in the data set with HUVEC [14] was “Non-toxic” in each case. Also, the outcome with SK-MEL-28 [6] and in the data set on SK-MEL-28 [8] was Active. In addition, the result in the data set on SK-MEL-28 [7], with SK-MEL-28 [9], in the data set with SK-MEL-28 [10] and with SK-MEL-28 [12] was inactive.
